Test results reported in ChEMBL document CHEMBL1221280, “Discovery of achiral inhibitors of the hepatitis C virus NS3 protease based on 2(1H)-pyrazinones” (Bioorg Med Chem, 2010).

Experiments:
[1] = Inhibition of HCV NS3 protease by FRET assay; set-up: species or system Hepacivirus hominis
Summary of the method: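 Full-length HCV NS3 (protease–helicase/NTPase) protein, protease activity read by FRET. Enzyme at 1 nM incubated 10 min at 30 °C in 50 mM HEPES pH 7.5, 10 mM DTT, 40% glycerol before measurement. Inhibitor Ki given with standard deviation. Wild type and the A156T and D168V variants were tested.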

NS3 protease = NS3 protease (Hepatitis C virus subtype 1b, UniProt Q0ZMF1, A156T); test: Inhibition of HCV NS3 protease A156T mutant by FRET assay; set-up: species or system Hepacivirus hominis
Summary of the method: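 Protease activity of full-length HCV NS3 (protease–helicase/NTPase) was measured by FRET. 1 nM enzyme was incubated 10 min at 30 °C in 50 mM HEPES pH 7.5, 10 mM DTT, 40% glycerol before read-out.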

SMILES | Ki [1] [µM] | Ki (NS3 protease) [µM]
C=C[C@@H]1C[C@]1(NC(=O)C(c1ccc(OC)cc1)n1c(C)c(Cl)nc(NC(=O)OC(C)(C)C)c1=O)C(=O)NS(=O)(=O)C1CC1 (some centres undefined) | 7.2 | –
C=C[C@@H]1C[C@]1(NC(=O)C(c1ccccc1)n1c(C)c(Cl)nc(N)c1=O)C(=O)NS(=O)(=O)C1CC1 (some centres undefined) | 11 | –
C=C[C@@H]1C[C@]1(NC(=O)C(c1ccccc1)n1c(C)c(Cl)nc(NCC(N)=O)c1=O)C(=O)NS(=O)(=O)C1CC1 (some centres undefined) | 12 | –
Cc1c(Cl)nc(NCC(N)=O)c(=O)n1CC(=O)Nc1ccccc1C(=O)NS(=O)(=O)c1ccc(C(F)(F)F)cc1 | 18 | –
C=C[C@@H]1C[C@]1(NC(=O)C(c1ccccc1)n1c(C)c(Cl)nc(NCCc2ccccc2)c1=O)C(=O)NS(=O)(=O)C1CC1 (some centres undefined) | 8.3 | –
O=C(O)CNc1nc(Cl)c(Cc2ccccc2)n(CC(=O)Nc2ccccc2C(=O)NS(=O)(=O)c2ccc(C(F)(F)F)cc2)c1=O | 1.5 | 2.5
C=C[C@@H]1C[C@]1(NC(=O)C(c1ccccc1)n1c(C)c(Cl)nc(NC(=O)OC(C)(C)C)c1=O)C(=O)NS(=O)(=O)C1CC1 (some centres undefined) | 4.3 | 5.9
C=C[C@@H]1C[C@]1(NC(=O)C(c1ccccc1)n1c(C)c(Cl)nc(NC(=O)OC(C)(C)C)c1=O)C(=O)O (stereo in doubt; 29a) | 11 | –
C=C[C@@H]1C[C@]1(NC(=O)[C@@H](NC(=O)[C@@H](NC(=O)OC(C)(C)C)C(C)(C)C)c1ccc(OC)cc1)C(=O)NS(=O)(=O)C1CC1 | 5.4 | –
Cc1c(Cl)nc(NC(=O)OC(C)(C)C)c(=O)n1C(C(=O)Nc1ccccc1C(=O)NS(=O)(=O)c1ccc(C(F)(F)F)cc1)c1ccccc1 (centres undefined) | 3.8 | 1.5
Cc1c(Cl)nc(NC(=O)OC(C)(C)C)c(=O)n1C(C(=O)N[C@@H](CC1CC1)C(=O)NS(=O)(=O)C1CC1)c1ccccc1 (some centres undefined) | 9.6 | –
C=C[C@@H]1C[C@]1(NC(=O)C(c1ccccc1)n1c(C)c(Cl)nc(NCC(=O)N2CCOCC2)c1=O)C(=O)NS(=O)(=O)C1CC1 (some centres undefined) | 10 | –
O=C(O)CNc1nc(Cl)c(-c2ccccc2)n(CC(=O)Nc2ccccc2C(=O)NS(=O)(=O)c2ccc(C(F)(F)F)cc2)c1=O | 3 | 5.6
C=C[C@@H]1C[C@]1(NC(=O)C(c1ccccc1)n1c(C)c(Cl)nc(NCC(=O)N(C)C)c1=O)C(=O)NS(=O)(=O)C1CC1 (some centres undefined) | 28 | –
C=C[C@@H]1C[C@]1(NC(=O)C(c1ccccc1)n1c(C)c(Cl)nc(NC(=O)OC(C)(C)C)c1=O)C(=O)O (stereo in doubt; 29b) | 13 | –
O=C(O)CNc1nc(Cl)cn(C(C(=O)Nc2ccccc2C(=O)NS(=O)(=O)c2ccc(C(F)(F)F)cc2)c2ccccc2)c1=O (centres undefined) | 2.3 | 1.8
C=C[C@@H]1C[C@]1(NC(=O)C(c1ccccc1)n1c(C)c(Cl)nc(NCCN2CCOCC2)c1=O)C(=O)NS(=O)(=O)C1CC1 (some centres undefined) | 11 | –
C=C[C@@H]1C[C@]1(NC(=O)[C@H](NC(=O)[C@@H](NC(=O)OC(C)(C)C)C(C)(C)C)c1ccc(OC)cc1)C(=O)NS(=O)(=O)C1CC1 | 34 | –
C=C[C@@H]1C[C@]1(NC(=O)C(c1ccccc1)n1c(C)c(Cl)nc(NCCC(C)(C)C)c1=O)C(=O)NS(=O)(=O)C1CC1 (some centres undefined) | 6.8 | –
